Source: ChEMBL document CHEMBL4689842, “EUbOPEN Chemogenomics Library wave 1” (2021)

Tested on: HEK-293T
Experiment: Multiplex assay against HEK293T;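 as to Population Tubulin-Different-Phenotype (%): share of the cells with healthy nuclei that show this phenotype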
Assay type: toxicity, cell-based
Details: human
Procedure, shortened: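 Live cells were stained at seeding with Hoechst33342, BioTracker Green Microtubule Cytoskeleton Dye, MitoTracker Red and Annexin V Alexa Fluor 680, then imaged on a CQ1 microscope at 37°C and 5% CO2 after compound addition. CellPathfinder machine-learning gating split cells into Hoechst high-intensity objects or normal cells. Normal cells were split into healthy, pyknosed or fragmented nuclei, and pyknosed cells into mitotic or apoptotic. Tubulin, mitochondrial-mass and membrane-permeability phenotypes are per cents of healthy-nucleus cells.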

[1] = 12 h, 1 µM, compound concentration 1 uM, replicate 1
[2] = 12 h, 1 µM, compound concentration 1 uM, replicate 2
[3] = 12 h, 10 µM, compound concentration 10 uM, replicate 1
[4] = 12 h, 10 µM, compound concentration 10 uM, replicate 2
[5] = 24 h, 1 µM, compound concentration 1 uM, replicate 1
[6] = 24 h, 1 µM, compound concentration 1 uM, replicate 2
[7] = 24 h, 10 µM, compound concentration 10 uM, replicate 1
[8] = 24 h, 10 µM, compound concentration 10 uM, replicate 2

## CCCS(=O)(=O)Nc1ccc(F)c(C(=O)c2c[nH]c3ncc(Cl)cc23)c1F [PLX-4720]
[1]
  Population Apoptotic (%): 13%
  Population Fragmented Nuclei (%): 16%
  Population Healthy Nuclei (%): 62%
  Population Hoechst High Intensity Objects (%): 11%
  Population Membrane Permeable-Phenotype (%): 6%
  Population Mitochondria Different-Phenotype (%): 4%
  Population Mitotic Cells (%): 86%
  Population Normal (%): 88%
  Population Pyknosed Nuclei (%): 20%
  Population Tubulin-Different-Phenotype (%): 8%
  Total Cell Count: 675
[2]
  Population Apoptotic (%): 6%
  Population Fragmented Nuclei (%): 7%
  Population Healthy Nuclei (%): 87%
  Population Hoechst High Intensity Objects (%): 2%
  Population Membrane Permeable-Phenotype (%): 2%
  Population Mitochondria Different-Phenotype (%): 10%
  Population Mitotic Cells (%): 93%
  Population Normal (%): 97%
  Population Pyknosed Nuclei (%): 5%
  Population Tubulin-Different-Phenotype (%): 14%
  Total Cell Count: 1750
[3]
  Population Apoptotic (%): 21%
  Population Fragmented Nuclei (%): 13%
  Population Healthy Nuclei (%): 73%
  Population Hoechst High Intensity Objects (%): 13%
  Population Membrane Permeable-Phenotype (%): 3%
  Population Mitochondria Different-Phenotype (%): 2%
  Population Mitotic Cells (%): 78%
  Population Normal (%): 86%
  Population Pyknosed Nuclei (%): 12%
  Population Tubulin-Different-Phenotype (%): 1%
  Total Cell Count: 751
[4]
  Population Apoptotic (%): 11%
  Population Fragmented Nuclei (%): 9%
  Population Healthy Nuclei (%): 86%
  Population Hoechst High Intensity Objects (%): 2%
  Population Membrane Permeable-Phenotype (%): 0%
  Population Mitochondria Different-Phenotype (%): 5%
  Population Mitotic Cells (%): 88%
  Population Normal (%): 97%
  Population Pyknosed Nuclei (%): 4%
  Population Tubulin-Different-Phenotype (%): 2%
  Total Cell Count: 1952
[5]
  Population Apoptotic (%): 28%
  Population Fragmented Nuclei (%): 13%
  Population Healthy Nuclei (%): 78%
  Population Hoechst High Intensity Objects (%): 7%
  Population Membrane Permeable-Phenotype (%): 7%
  Population Mitotic Cells (%): 71%
  Population Normal (%): 92%
  Population Pyknosed Nuclei (%): 7%
  Population Tubulin-Different-Phenotype (%): 9%
  Total Cell Count: 803
[6]
  Population Apoptotic (%): 3%
  Population Fragmented Nuclei (%): 20%
  Population Healthy Nuclei (%): 77%
  Population Hoechst High Intensity Objects (%): 5%
  Population Membrane Permeable-Phenotype (%): 8%
  Population Mitochondria Different-Phenotype (%): 3%
  Population Mitotic Cells (%): 96%
  Population Normal (%): 94%
  Population Pyknosed Nuclei (%): 2%
  Population Tubulin-Different-Phenotype (%): 24%
  Total Cell Count: 2555
[7]
  Population Apoptotic (%): 15%
  Population Fragmented Nuclei (%): 14%
  Population Healthy Nuclei (%): 78%
  Population Hoechst High Intensity Objects (%): 6%
  Population Membrane Permeable-Phenotype (%): 5%
  Population Mitochondria Different-Phenotype (%): 2%
  Population Mitotic Cells (%): 84%
  Population Normal (%): 93%
  Population Pyknosed Nuclei (%): 6%
  Population Tubulin-Different-Phenotype (%): 3%
  Total Cell Count: 975
[8]
  Population Apoptotic (%): 3%
  Population Fragmented Nuclei (%): 29%
  Population Healthy Nuclei (%): 68%
  Population Hoechst High Intensity Objects (%): 3%
  Population Membrane Permeable-Phenotype (%): 3%
  Population Mitochondria Different-Phenotype (%): 1%
  Population Mitotic Cells (%): 96%
  Population Normal (%): 96%
  Population Pyknosed Nuclei (%): 1%
  Population Tubulin-Different-Phenotype (%): 4%
  Total Cell Count: 3379
